Laboratory results taken from ChEMBL document CHEMBL5034042 (ACS Med Chem Lett, 2022).

What was measured:
[1] = target: T1, Trace amine-associated receptor 1 (Homo sapiens) (UniProt Q96RJ0); test: Agonist activity at recombinant human TAAR1 expressed in CHO-K1 cells assessed as maximal increase in intracellular cAMP incubated for 30 mins by HTRF analysis relative to control; type: functional, cell-based; settings: filed as agonist
T1 sequence (whole entry): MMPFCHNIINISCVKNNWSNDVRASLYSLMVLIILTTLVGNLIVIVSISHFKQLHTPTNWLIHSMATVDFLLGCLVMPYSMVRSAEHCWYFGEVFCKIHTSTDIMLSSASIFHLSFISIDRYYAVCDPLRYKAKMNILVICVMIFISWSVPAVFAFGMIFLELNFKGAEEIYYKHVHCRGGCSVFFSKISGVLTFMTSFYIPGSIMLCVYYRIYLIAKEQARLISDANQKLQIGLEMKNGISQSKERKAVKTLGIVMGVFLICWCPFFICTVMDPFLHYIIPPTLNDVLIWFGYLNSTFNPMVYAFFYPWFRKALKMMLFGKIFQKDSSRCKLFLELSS
How it was run: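 Maximal response (Emax) is expressed relative to a p-tyramine control applied to each plate. Values were run in triplicate under identical conditions in a single study and are reported as mean ± SEM (n = 3).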

[2] = target: T2, Trace amine-associated receptor 1 (Homo sapiens, UniProt Q96RJ0); test: Agonist activity at recombinant human TAAR1 expressed in CHO-K1 cells assessed as increase in intracellular cAMP incubated for 30 mins by HTRF analysis; type: functional, cell-based
T2 sequence (Q96RJ0 whole entry): T1 sequence (whole entry)
How it was run: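 Human TAAR1 agonism was measured in a single study under identical conditions.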

SMILES	Emax [1] [%]	EC50 [2] [nM]
NCC1OCCCc2ccsc21 (racemic)	111	65
CNCC1OCCCc2ccsc21 (racemic)	113	321
NCCc1cccc(O)c1	109	339
c1cc2c(s1)[C@H](CN1CCCC1)OCC2	113	7200
COc1cc(CCN)ccc1O	101	308
NCCc1c[nH]c2ccccc12 [TRYPTAMINE]	102	2210
NCCc1c[nH]c2ccc(O)cc12 [SEROTONIN]	75	35100
CNCC1OCCc2cscc21 (configuration not stated)	112	290
NCCc1ccsc1	112	25
NCCc1ccc(Oc2ccc(O)cc2)c(I)c1	105	225
CNCCc1ccccc1	111	151
NCCc1ccc(O)cc1 [TYRAMINE]	111	76
NC[C@@H](O)c1ccc(O)cc1	108	4110
CNC[C@H](O)c1ccc(O)cc1	113	4730
CNC[C@]1(C)OCCc2ccsc21	95	45700
CNC[C@@H]1OCCc2sccc21	110	113
NCCc1cccs1	113	8.3
NCC[C@@H]1OCCc2ccsc21	105	233
NC[C@H](O)c1ccc(O)cc1	116	1570
NCCc1ccccc1 [PHENETHYLAMINE]	111	15
NC[C@@H]1OCCc2ccsc21	110	3.5
CN(C)C[C@@H]1OCCc2ccsc21	112	203
NCC(O)c1ccc(O)c(O)c1 (configuration not stated)	99	12200
NCCc1ccc(O)c(O)c1	97	–
